Laboratory results: publication PMC3742633 (Molecular cancer therapeutics, 2013)

Experiments:
[1] = test system: SK-MEL-2; test: NCI 60 cell line screen, Sulforhodamine B Assay; assay type: cell-based; conditions: Homo sapiens, SK-MEL-2, 48 h
Procedure, shortened: (§1)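 Run through the NCI-60 screening service: human cancer cell lines exposed to test compound for 48 h. Growth read as cellular protein content by sulforhodamine B staining, and GI50 derived from this.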

[2] = test system: NCI-H23; test: NCI 60 cell line screen, Sulforhodamine B Assay; assay type: cell-based; conditions: Homo sapiens, NCI-H23, 48 h
Procedure, shortened: as §1

[3] = test system: SF-268; test: NCI 60 cell line screen, Sulforhodamine B Assay; assay type: cell-based; conditions: Homo sapiens, SF-268, 48 h
Procedure, shortened: as §1

[4] = test system: NCI/ADR-RES; test: NCI 60 cell line screen, Sulforhodamine B Assay; assay type: cell-based; conditions: Homo sapiens, 48 h
Procedure, shortened: as §1

[5] = test system: CAKI-1; test: NCI 60 cell line screen, Sulforhodamine B Assay; assay type: cell-based; conditions: Homo sapiens, CAKI-1, 48 h
Procedure, shortened: as §1

[6] = test system: CT26 colon adenocarcinoma cells; test: CT26 xenograft tumor growth; assay type: in vivo, Balb/C athymic mice; conditions: 25 mg/kg i.p. every 3 days × 4; similarly to irinotecan
[7] = biological target: PFKFB4 (Homo sapiens, UniProt Q16877); test: Activity of purified PFKFB4; assay type: biochemical; conditions: up to 100 μM; data not shown
[8] = test system: OVCAR-5; test: NCI 60 cell line screen, Sulforhodamine B Assay; assay type: cell-based; conditions: Homo sapiens, OVCAR-5, 48 h
Procedure, shortened: as §1

[9] = test system: A549/ATCC; test: NCI 60 cell line screen, Sulforhodamine B Assay; assay type: cell-based; conditions: Homo sapiens, A549, 48 h
Procedure, shortened: as §1

[10] = test system: COLO 205; test: NCI 60 cell line screen, Sulforhodamine B Assay; assay type: cell-based; conditions: Homo sapiens, COLO 205, 48 h
Procedure, shortened: as §1

[11] = test system: CCRF-CEM; test: NCI 60 cell line screen, Sulforhodamine B Assay; assay type: cell-based; conditions: Homo sapiens, 48 h
Procedure, shortened: as §1

[12] = test system: SK-MEL-28; test: NCI 60 cell line screen, Sulforhodamine B Assay; assay type: cell-based; conditions: Homo sapiens, SK-MEL-28, 48 h
Procedure, shortened: (§2)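 Run through the National Cancer Institute 60 cell line screening service on its panel of 59 human cancer lines in vitro. Cytostatic/toxic effect was read as cellular protein content (sulforhodamine B) over 48 h.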

[13] = test system: BT-549; test: NCI 60 cell line screen, Sulforhodamine B Assay; assay type: cell-based; conditions: Homo sapiens, BT-549, 48 h
Procedure, shortened: as §1

[14] = test system: HCT-116; test: NCI 60 cell line screen, Sulforhodamine B Assay; assay type: cell-based; conditions: Homo sapiens, HCT-116, 48 h
Procedure, shortened: as §1

[15] = test system: purified PFK-1; test: Activity of purified PFK-1; assay type: biochemical; conditions: up to 100 μM; data not shown
[16] = test system: OVCAR-8; test: NCI 60 cell line screen, Sulforhodamine B Assay; assay type: cell-based; conditions: Homo sapiens, OVCAR-8, 48 h
Procedure, shortened: as §1

[17] = test system: SK-MEL-5; test: NCI 60 cell line screen, Sulforhodamine B Assay; assay type: cell-based; conditions: Homo sapiens, SK-MEL-5, 48 h
Procedure, shortened: as §2

[18] = test system: T-47D; test: NCI 60 cell line screen, Sulforhodamine B Assay; assay type: cell-based; conditions: Homo sapiens, T47D, 48 h
Procedure, shortened: as §2

[19] = Pharmacokinetic profile after IV administration; assay type: in vivo, female C57Bl/6 mice; conditions: plasma
Procedure, shortened: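 Test compound was given IV to female C57Bl/6 mice, with 8 time points and 3 animals per time point. Plasma was extracted with acetonitrile and analysed by LC-MS/MS on a polar reverse-phase column with a 0.5% formic acid acetonitrile/water mobile phase. Tmax, Cmax, volume of distribution, half-life, clearance, AUCs and MRT were calculated from the concentration–time data.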

[20] = test system: PC-3; test: NCI 60 cell line screen, Sulforhodamine B Assay; assay type: cell-based; conditions: Homo sapiens, PC-3, 48 h
Procedure, shortened: as §1

[21] = test system: BxPC-3 pancreatic cancer cells; test: BxPC-3 xenograft tumor growth; assay type: in vivo, Balb/C athymic mice; conditions: 25 mg/kg i.p. every 3 days × 4; similarly to gemcitabine
[22] = test system: UO-31; test: NCI 60 cell line screen, Sulforhodamine B Assay; assay type: cell-based; conditions: Homo sapiens, UO-31, 48 h
Procedure, shortened: as §2

[23] = test system: Jurkat and H522 cells; test: F26BP measurement in cells; assay type: cell-based, human; conditions: three hours exposure
Procedure, shortened: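 Cells plated at 1×10^5/well, 24 h in RPMI or DMEM (5% CO2, 37°C), then exposed to test compound for 3 h. Cells triturated, washed twice in PBS, dissolved in […] NaOH. F26BP measured by coupled enzyme reaction and normalized to BCA protein. Triplicate or quadruplicate; unpaired two-tailed t-test.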

[24] = biological target: phosphoglucoseisomerase (Homo sapiens, UniProt P06744); test: Activity of purified phosphoglucoseisomerase; assay type: biochemical; conditions: up to 100 μM; data not shown
[25] = test system: HT29; test: NCI 60 cell line screen, Sulforhodamine B Assay; assay type: cell-based; conditions: Homo sapiens, HT-29, 48 h
Procedure, shortened: as §1

[26] = test system: MDA-MB-435; test: NCI 60 cell line screen, Sulforhodamine B Assay; assay type: cell-based; conditions: Homo sapiens, MDA-MB-435, 48 h
Procedure, shortened: as §1

[27] = test system: UACC-62; test: NCI 60 cell line screen, Sulforhodamine B Assay; assay type: cell-based; conditions: Homo sapiens, UACC-62, 48 h
Procedure, shortened: as §2

[28] = test system: OVCAR-4; test: NCI 60 cell line screen, Sulforhodamine B Assay; assay type: cell-based; conditions: Homo sapiens, OVCAR-4, 48 h
Procedure, shortened: as §1

[29] = test system: NCI-H522; test: NCI 60 cell line screen, Sulforhodamine B Assay; assay type: cell-based; conditions: Homo sapiens, NCI-H522, 48 h
Procedure, shortened: as §1

[30] = test system: U251; test: NCI 60 cell line screen, Sulforhodamine B Assay; assay type: cell-based; conditions: Homo sapiens, U-251, 48 h
Procedure, shortened: as §2

[31] = test system: SK-OV-3; test: NCI 60 cell line screen, Sulforhodamine B Assay; assay type: cell-based; conditions: Homo sapiens, SK-OV-3, 48 h
Procedure, shortened: as §2

[32] = test system: MOLT-4; test: NCI 60 cell line screen, Sulforhodamine B Assay; assay type: cell-based; conditions: Homo sapiens, MOLT-4, 48 h
Procedure, shortened: as §1

[33] = test system: SF-539; test: NCI 60 cell line screen, Sulforhodamine B Assay; assay type: cell-based; conditions: Homo sapiens, SF-539, 48 h
Procedure, shortened: as §1

[34] = test system: SNB-19; test: NCI 60 cell line screen, Sulforhodamine B Assay; assay type: cell-based; conditions: Homo sapiens, SNB-19, 48 h
Procedure, shortened: as §2

[35] = test system: RPMI-8226; test: NCI 60 cell line screen, Sulforhodamine B Assay; assay type: cell-based; conditions: Homo sapiens, RPMI-8226, 48 h
Procedure, shortened: as §1

[36] = test system: HCT-15; test: NCI 60 cell line screen, Sulforhodamine B Assay; assay type: cell-based; conditions: Homo sapiens, HCT-15, 48 h
Procedure, shortened: as §1

[37] = biological target: recombinant human PFKFB3 protein (Homo sapiens, UniProt Q16875); test: Recombinant PFKFB3 kinase assay; assay type: biochemical
[38] = female, C57Bl/6, mouse, iv, 5 mg/kg

Chain of recombinant human PFKFB3 protein (Q16875 whole entry): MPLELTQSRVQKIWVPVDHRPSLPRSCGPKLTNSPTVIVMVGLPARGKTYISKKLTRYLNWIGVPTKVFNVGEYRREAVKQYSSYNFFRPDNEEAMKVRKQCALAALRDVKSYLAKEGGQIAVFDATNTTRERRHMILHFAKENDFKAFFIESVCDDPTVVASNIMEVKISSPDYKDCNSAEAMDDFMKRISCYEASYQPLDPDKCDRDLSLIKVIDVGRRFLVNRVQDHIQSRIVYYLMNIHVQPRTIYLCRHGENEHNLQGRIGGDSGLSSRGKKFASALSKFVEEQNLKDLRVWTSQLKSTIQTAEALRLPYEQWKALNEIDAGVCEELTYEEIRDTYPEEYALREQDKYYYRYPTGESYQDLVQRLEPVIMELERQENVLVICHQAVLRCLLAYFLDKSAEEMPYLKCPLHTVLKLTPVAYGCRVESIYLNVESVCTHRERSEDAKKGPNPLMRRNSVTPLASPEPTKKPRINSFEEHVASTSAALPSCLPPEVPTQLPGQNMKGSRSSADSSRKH
Chain of PFKFB4 (Q16877 whole entry, species assumed): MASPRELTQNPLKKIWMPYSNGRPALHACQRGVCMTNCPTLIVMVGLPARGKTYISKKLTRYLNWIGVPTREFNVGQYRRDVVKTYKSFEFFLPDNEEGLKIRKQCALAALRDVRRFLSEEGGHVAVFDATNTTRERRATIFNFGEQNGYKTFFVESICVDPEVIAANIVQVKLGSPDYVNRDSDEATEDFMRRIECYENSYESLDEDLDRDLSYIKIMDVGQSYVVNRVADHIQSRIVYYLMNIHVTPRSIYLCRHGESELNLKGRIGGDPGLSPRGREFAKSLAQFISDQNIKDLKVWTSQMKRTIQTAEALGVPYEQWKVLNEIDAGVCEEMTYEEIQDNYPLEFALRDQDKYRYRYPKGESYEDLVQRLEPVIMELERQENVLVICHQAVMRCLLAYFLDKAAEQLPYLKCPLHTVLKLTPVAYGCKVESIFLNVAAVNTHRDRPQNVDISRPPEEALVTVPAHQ

O=C(C=Cc1ccc2ccccc2n1)c1ccncc1 [PFK15, 1-(4-pyridinyl)-3-(2-quinolinyl)-2-propen-1-one]
GI50 [1]: 6460 nM
GI50 [2]: 3160 nM
GI50 [3]: 5250 nM
GI50 [4]: 3890 nM
GI50 [5]: 11500 nM
growth of colon adenocarcinomas (CT26) [6]: suppressed the growth
inhibition of activity of purified PFKFB4 [7]: not inhibit
GI50 [8]: 5370 nM
GI50 [9]: 5370 nM
GI50 [10]: 2450 nM
GI50 [11]: 3800 nM
GI50 [12]: 2090 nM
GI50 [13]: 2750 nM
GI50 [14]: 1320 nM
inhibition of activity of purified PFK-1 [15]: not inhibit
GI50 [16]: 1820 nM
GI50 [17]: 3470 nM
GI50 [18]: 3630 nM
AUC0-inf ([19]; IV, C57Bl/6 mice): 1804 ng/h/mL
Cmax [19, 38]: 3050 ng/mL
clearance [19, 38]: 46.2 mL/min/kg
half-life [19, 38]: 5.1 h
GI50 [20]: 3160 nM
growth of pancreatic adenocarcinomas (BxPC-3) [21]: suppressed the growth
GI50 [22]: 1620 nM
effect on F26BP [23]: reduced
inhibition of activity of purified phosphoglucoseisomerase [24]: not inhibit
GI50 [25]: 2510 nM
GI50 [26]: 3240 nM
GI50 [27]: 2510 nM
GI50 [28]: 2340 nM
GI50 [29]: 1740 nM
GI50 [30]: 2040 nM
GI50 [31]: 15100 nM
GI50 [32]: 2240 nM
GI50 [33]: 2510 nM
GI50 [34]: 4570 nM
GI50 [35]: 2190 nM
GI50 [36]: 1100 nM
IC50 [37]: 207 nM
fold more activity against PFKFB3 than 3PO ([37]; relative to 3PO): approximately 100 fold
